Assay results gathered from unrelated publications.
Lines come from different studies, so protocols differ.
LATS1: Serine/threonine-protein kinase LATS1 (LATS1, Homo sapiens, UniProt O95835)
gag-pol reverse transcriptase: Gag-Pol polyprotein, reverse transcriptase (gag-pol, Human immunodeficiency virus 1, UniProt P03366)
SLC18A2: Synaptic vesicular amine transporter (SLC18A2, Homo sapiens, UniProt Q05940)
CA1: Carbonic anhydrase 1 (CA1, Homo sapiens, UniProt P00915)
UGT1A4: UDP-glucuronosyltransferase 1A4 (UGT1A4, Homo sapiens, UniProt P22310)
ACKR3: Atypical chemokine receptor 3 (ACKR3, Homo sapiens, UniProt P25106)
CYP2C19: Cytochrome P450 2C19 (CYP2C19, Homo sapiens, UniProt P33261)

Structure (SMILES)	target	test	system	conditions	IC50
OC1(c2ccc(-c3ccnc4[nH]cc(F)c34)cc2)CCNCC1	LATS1	target engagement in cells, BRET			17.1 µM
CCOC(=O)c1c(NCC(C)C)c2c([nH]c1=O)CCC2	gag-pol reverse transcriptase	enzyme activity, inhibitor			33.9 µM
OCCN1CCN(CCCN2c3ccccc3Sc3ccc(C(F)(F)F)cc32)CC1	SLC18A2	transporter uptake, inhibitor			2.34 µM
CNC(=O)c1ccccc1Nc1nc(Nc2ccc(N3CCNCC3)cc2)ncc1Cl	LATS1	target engagement in cells, BRET			0.301 µM
Cc1cncc(CN2CCC(=C3c4ccc(Cl)cc4CCc4cccnc43)CC2)c1	CA1	enzyme activity, inhibitor, absorbance		pH 7.4	14.7 µM
CCOC(=O)c1c(NCCC(C)C)c2c([nH]c1=O)CCC2	gag-pol reverse transcriptase	enzyme activity, inhibitor			88.7 µM
Clc1ccc2c(c1)C(N1CCNCC1)=Nc1ccccc1O2	SLC18A2	transporter uptake, inhibitor			8.5 µM
CN(C/C=C/C#CC(C)(C)C)Cc1cccc2ccccc12	CA1	enzyme activity, inhibitor, absorbance		pH 7.4	30.3 µM
C=CCc1ccccc1OCC(O)CNC(C)C (stereo not shown)	SLC18A2	transporter uptake, inhibitor			7.7 µM
Nc1ccc(S(=O)(=O)c2ccc(N)cc2)cc1	CA1	enzyme activity, inhibitor, absorbance		pH 7.4	17.1 µM
C[C@H]1[C@H](C)CC[C@]2(C(=O)O)CC[C@]3(C)C(=CC[C@@H]4[C@@]5(C)C[C@@H](O)[C@H](O)C(C)(C)[C@@H]5CC[C@]43C)[C@H]12	UGT1A4	enzyme activity, inhibitor	human, liver microsomes		2.66 µM
Fc1c[nH]c2nccc(-c3ccc(C4CCNCC4)cc3)c12	LATS1	enzyme activity, inhibitor, radiometric			0.0088 µM
NC(=O)c1nnn(Cc2cc(Cl)c(C(=O)c3ccc(Cl)cc3)c(Cl)c2)c1N	Delta-type opioid receptor (OPRD1, Homo sapiens, UniProt P41143)	cAMP, antagonist			1.09 µM
CCOC(=O)c1c(NCCCCN)c2c([nH]c1=O)CCC2	gag-pol reverse transcriptase	enzyme activity, inhibitor			> 100 µM
Cc1cc(-c2ccnc3[nH]cc(F)c23)cc(F)c1[C@@]1(O)[C@H](C)CNC[C@@H]1C	LATS1	target engagement in cells, BRET			0.027 µM
COc1cc2nc(N3CCN(C(=O)c4ccco4)[C@H]4CCCC[C@H]43)nc(N)c2cc1OC (racemic)	SLC18A2	transporter uptake, inhibitor			0.146 µM
CC(C)(C)NC(=O)C1CCN(Cc2cccc(/N=N/c3cccc(F)c3)c2)CC1	ACKR3	ligand displacement, BRET			2 µM
CCCCCCCCCC(=O)CC(=O)Nc1ccccc1	Transcriptional activator protein LasR (lasR, Pseudomonas aeruginosa, UniProt P25084)	reporter gene, antagonist			1.1 µM
CC1=C(/C=C/C(C)=C/C=C/C(C)=C\C(=O)O)C(C)(C)CCC1	CA1	enzyme activity, inhibitor, absorbance		pH 7.4	8.47 µM
OC1(c2ccc(-c3ccnc4[nH]cc(F)c34)cc2)CCCNCC1 (stereo not shown)	LATS1	enzyme activity, inhibitor, radiometric			0.017 µM
CCCCCNc1c2c([nH]c(=O)c1C(=O)OCC)CCC2	gag-pol reverse transcriptase	enzyme activity, inhibitor			> 100 µM
COc1ccnc(C[S+]([O-])c2nc3ccc(OC(F)F)cc3[nH]2)c1OC (stereo not shown)	Carbonic anhydrase 2 (CA2, Homo sapiens, UniProt P00918)	enzyme activity, inhibitor, absorbance		pH 7.4	13.8 µM
Cc1ccc(C(=O)Nc2ccc(CN3CCN(C)CC3)c(C(F)(F)F)c2)cc1C#Cc1cnc2cccnn12	SLC18A2	transporter uptake, inhibitor, radiometric		cell membranes	0.7 µM

Structure (SMILES)	target	test	system	conditions	IC50
Cc1cc(-c2ccnc3[nH]cc(F)c23)ccc1[C@@]1(O)[C@H](C)CNC[C@@H]1C	LATS1	target engagement in cells, BRET			0.078 µM
CCOC(=O)c1c(NCCO)c2c([nH]c1=O)CCC2	gag-pol reverse transcriptase	enzyme activity, inhibitor			> 100 µM
O=C(O[C@H]1CN2CCC1CC2)N1CCc2ccccc2[C@@H]1c1ccccc1	SLC18A2	transporter uptake, inhibitor			5.7 µM
CCOC(=O)c1c(NCCCN)c2c([nH]c1=O)CCC2	gag-pol reverse transcriptase	enzyme activity, inhibitor			> 100 µM
C[C@H]1c2cccc(O)c2C(=O)C2=C(O)[C@]3(O)C(=O)C(C(N)=O)=C(O)[C@@H](N(C)C)[C@@H]3[C@@H](O)[C@@H]21	CA1	enzyme activity, inhibitor, absorbance		pH 7.4	12.6 µM
O=C(CCCN1CC=C(n2c(=O)[nH]c3ccccc32)CC1)c1ccc(F)cc1	SLC18A2	transporter uptake, inhibitor, radiometric		cell membranes	0.154 µM
CCOC(=O)c1c(NCCC2CC2)c2c([nH]c1=O)CCC2	gag-pol reverse transcriptase	enzyme activity, inhibitor			> 100 µM
Cn1cc2c(C(=O)O)ccc(NS(=O)(=O)c3ccc(OCC4CCC4)c(Cl)c3)c2n1	cGMP-dependent 3',5'-cyclic phosphodiesterase (PDE2A, Homo sapiens, UniProt O00408)	enzyme activity			> 200 µM
C/C=C/CNc1c2c([nH]c(=O)c1C(=O)OCC)CCC2	gag-pol reverse transcriptase	enzyme activity, inhibitor			> 100 µM
Cc1ccc(OCC(=O)N[C@@H](Cc2c[nH]c3ccccc23)C(=O)OC(C)C)cc1	CYP2C19	enzyme activity, inhibitor	human, liver microsomes	30 min	31.5 µM
CN1CCC(CNc2ccc3ncc(-c4cccc(OC(F)(F)F)c4)n3n2)CC1	Alpha-2A adrenergic receptor (ADRA2A, Homo sapiens, UniProt P08913)	cAMP, antagonist			5.17 µM
C[C@@H]1CNC[C@H](C)[C@@]1(O)c1ccc(-c2ccnc3[nH]cc(F)c23)cc1	LATS1	target engagement in cells, BRET			0.518 µM
CC(C)(C)NC(=O)C1CCN(Cc2cccc(/N=N/c3ccccc3F)c2)CC1	ACKR3	ligand displacement, BRET			1.26 µM
CC(C)[C@H](N)C(=O)OCCOCn1cnc2c(=O)[nH]c(N)nc21	CA1	enzyme activity, inhibitor, absorbance		pH 7.4	12.8 µM
OCc1ccc(-c2nn(Cc3ccccc3)c3ccccc23)o1	CYP2C19	enzyme activity, inhibitor	human, liver microsomes		3.3 µM
C[C@@H]1CC[C@@]2(OC1)O[C@H]1C[C@H]3[C@@H]4CC[C@H]5C[C@@H](O)CC[C@]5(C)[C@H]4CC(=O)[C@]3(C)[C@H]1[C@@H]2C	UGT1A4	enzyme activity, inhibitor			2.3 µM
CC1CNCCC1(O)c1ccc(-c2ccnc3[nH]cc(F)c23)cc1 (stereo not shown)	LATS1	target engagement in cells, BRET			2.21 µM
OC(Cn1cncn1)(Cn1cncn1)c1ccc(F)cc1F	CA1	enzyme activity, inhibitor, absorbance		pH 7.4	11.1 µM
CC(C)(C)NC(=O)C1CCN(Cc2cccc(/N=N/c3ccccc3)c2)CC1	ACKR3	ligand displacement, BRET			1 µM
NC(=O)N1c2ccccc2C=Cc2ccccc21	Sodium channel protein type 2 subunit alpha (SCN2A, Homo sapiens, UniProt Q99250)	ion current, inhibitor, patch clamp			> 300 µM
O=C1/C(=C/c2ccc3ccccc3c2O)NC(=S)N1c1ccccc1	Receptor tyrosine-protein kinase erbB-2 (ERBB2, Homo sapiens, UniProt P04626)	enzyme activity, inhibitor, ELISA			0.197 µM
O=C1CC2(CCCC2)CC(=O)N1CCCCN1CCN(c2ncccn2)CC1	SLC18A2	transporter uptake, inhibitor			2.19 µM
NC/C(=C\F)COc1cccc(Cn2c(=S)[nH]c(=O)c3[nH]cnc32)c1	Diamine oxidase [copper-containing] (AOC1, Homo sapiens, UniProt P19801)	enzyme activity, inhibitor			> 30 µM
